Laboratory results taken from ChEMBL document CHEMBL1121966, “(2R*,3S*)-1-[125I]Iodo-2,3-bis(4-hydroxyphenyl)pentane ([125I]iodonorhexestrol) and (2R*,3S*)-1-[77Br]Bromo-2,3-bis(4-hydroxyphenyl)pentane ([77Br]bromonorhexestrol), two gamma-emitting estrogens that show receptor-mediated uptake by target tissues in vivo” (1982).

Assays:
Rattus norvegicus [1] = organism: Rattus norvegicus; test: Solvolytic stability was measured relative to p-hydroxyphenethyl bromide; format: functional
How it was run: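 Solvolysis rates were measured in 40% ethanol-water at 50 °C, buffered to pH 7. Values are 1/k_rel = (k_compound/k_p-hydroxyphenylethyl bromide)^-1.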

Rattus norvegicus [2] = organism: Rattus norvegicus; test: Percent injected dose per gram Ovaries at 1 hr; format: functional
How it was run: (§1)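 Immature (25-day, ca. 50 g) Sprague-Dawley female rats received an iv injection (jugular or tail vein) of HPLC-purified tracer in ethanol plus 0.9% NaCl/rat serum 1:1. Doses were 2 μCi [125I]iodo tracer (≤15 pmol), or 2 μCi [77Br]bromo tracer (≤1.25 pmol) with 2 μCi 16α-[125I]iodoestradiol. Animals were killed at 1 h; blood and tissues were weighed and γ-counted. Blocking: coinjected unlabeled estradiol, 9 μg (iodo) or 18 μg (bromo). Mean ± SD.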

Rattus norvegicus [3] = organism: Rattus norvegicus; test: Percent injected dose per gram spleen at 6 hr; format: functional
How it was run: (§2)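 Immature (25 day) female Sprague-Dawley rats (ca. 50 g) were dosed iv (jugular or tail vein) in ethanol plus 0.9% NaCl/rat serum (1:1). Doses were 2 μCi of [125I]iodonorhexestrol (≤15 pmol/dose), or 2 μCi each of [77Br]bromonorhexestrol (≤1.25 pmol/dose) and 16α-[125I]iodoestradiol (2 pmol/dose). Rats were killed at 1, 3 or 6 h; blood and tissues were weighed and γ-counted. Thyroid weight assumed 0.005 g/100 g body weight. Mean ± SD.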

Rattus norvegicus [4] = organism: Rattus norvegicus; test: Percent injected dose per gram esophagus at 6 hr; format: functional
How it was run: (§3)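 Dual-label study in immature 25-day female Sprague-Dawley rats (ca. 50 g). Each received 2 μCi [77Br]bromo tracer (≤1.25 pmol/dose) and 2 μCi 16α-[125I]iodoestradiol (2 pmol/dose) by tail or jugular vein, in ethanol diluted with saline/rat serum 1:1. Rats were killed at 3 or 6 h; blood and 11 tissues were weighed and counted. Five rats per time point; mean ± SD.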

[5] = Spleen/blood distribution ratio was determined in immature female rats at 1 hr with unlabeled estradiol; format: functional
[6] = Esophagus/blood distribution ratio was determined in immature female rats at 1 hr with unlabeled estradiol; format: functional; how it was run: as §1
[7] = Ovary/blood distribution ratio was determined in immature female rats at 6 hr; format: functional; how it was run: as §3
Rattus norvegicus [8] = organism: Rattus norvegicus; test: Percent injected dose per gram Muscle at 6 hr; format: functional; how it was run: as §3
Rattus norvegicus [9] = organism: Rattus norvegicus; test: Percent injected dose per gram Ovaries at 6 hr; format: functional; how it was run: as §3
[10] = Kidney/blood distribution ratio was determined in immature female rats at 1 hr with unlabeled estradiol; format: functional; how it was run: as §1
[11] = Esophagus/blood distribution ratio was determined in immature female rats at 1 hr; format: functional; how it was run: as §1
[12] = Uterus/blood distribution of compound was measured in immature female rats at 1 hr with unlabeled estradiol; format: functional
How it was run: (§4)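 Same iv biodistribution in immature female rats, killed at 1 h, with unlabeled estradiol coinjected to block receptor uptake: 9 μg with [125I]iodonorhexestrol (3 rats), 18 μg with the [77Br]bromonorhexestrol/16α-[125I]iodoestradiol pair (5 rats). Tissue and blood radioactivity were counted as % injected dose/g and tissue-to-blood ratio.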

[13] = Uterus/blood distribution ratio was measured in immature female rats at 3h; format: functional; how it was run: as §2
[14] = Kidney/blood distribution ratio was determined in immature female rats at 1 hr; format: functional; how it was run: as §1
Rattus norvegicus [15] = organism: Rattus norvegicus; test: Percent injected dose per gram thyroid at 1 hr; format: functional, Thyroid gland; how it was run: as §2
Rattus norvegicus [16] = organism: Rattus norvegicus; test: Percent injected dose per gram lung at 1 hr with unlabeled estradiol; format: functional; how it was run: as §4
Rattus norvegicus [17] = organism: Rattus norvegicus; test: Percent injected dose per gram esophagus at 1 hr; format: functional; how it was run: as §1
Rattus norvegicus [18] = organism: Rattus norvegicus; test: Percent injected dose per gram liver at 1 hr with unlabeled estradiol; format: functional; how it was run: as §4
Rattus norvegicus [19] = organism: Rattus norvegicus; test: Percent injected dose per gram lung at 6 hr; format: functional; how it was run: as §2
Rattus norvegicus [20] = organism: Rattus norvegicus; test: Percent injected dose per gram liver at 3h; format: functional; how it was run: as §2
[21] = Tissue/blood distribution ratio was measured in immature female rats at 1h, unlabeled estradiol (18 microg) coinjected; format: functional
How it was run: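 Immature female rats given iv [77Br]bromonorhexestrol with 16α-[125I]iodoestradiol (2 μCi each) plus 18 μg unlabeled estradiol coinjected; killed at 1 h. Tissue and blood were weighed and counted, and tissue-to-blood radioactivity ratios were computed; 5 animals, mean ± SD.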

[22] = Thyroid/blood distribution ratio was determined in immature female rats at 1 hr; format: functional; how it was run: as §2
Rattus norvegicus [23] = organism: Rattus norvegicus; test: Percent injected dose per gram Uterus at 6 hr; format: functional; how it was run: as §3
[24] = Kidney/blood distribution ratio was determined in immature female rats at 6 hr; format: functional; how it was run: as §3
[25] = Kidney/blood distribution ratio was determined in immature female rats at 3h; format: functional; how it was run: as §3
Rattus norvegicus [26] = organism: Rattus norvegicus; test: Percent injected dose per gram lung at 1 hr; format: functional; how it was run: as §2

`CC[C@H](c1ccc(O)cc1)[C@@H](CBr)c1ccc(O)cc1` gave a 1/krel (Rattus norvegicus [1]) of 1.17, an Injected dose (Rattus norvegicus [2]) of 1.38% and an Injected dose (Rattus norvegicus [3]) of 0.69%. For the same compound, the Injected dose (Rattus norvegicus [4]) was 0.68%, the Ratio [5] was 0.51 and the Ratio [6] was 0.59. It also gave a Ratio [7] of 1.41, an Injected dose (Rattus norvegicus [8]) of 0.35% and an Injected dose (Rattus norvegicus [9]) of 1.93%. The Ratio [10] was 0.84, the Ratio [11] was 0.54 and the Ratio [12] was 0.98. It also gave a Ratio [13] of 2.86, a Ratio [14] of 1.29 and an Injected dose (Rattus norvegicus [15]) of 0.26%. The Injected dose (Rattus norvegicus [16]) was 0.8%, the Injected dose (Rattus norvegicus [17]) was 0.38% and the Injected dose (Rattus norvegicus [18]) was 1.46%. The Injected dose (Rattus norvegicus [19]) was 1.02%, the Injected dose (Rattus norvegicus [20]) was 1.05% and the Ratio [21] was 1. It also gave a Ratio [22] of 0.32, an Injected dose (Rattus norvegicus [23]) of 3.19% and a Ratio [24] of 0.89. The Ratio [25] was 0.76 and the Injected dose (Rattus norvegicus [26]) was 0.42%.
